This excerpt belongs to a sample that is enriched for hits.
ROMK primary – ROMK potassium channel modulators, primary screen, cell-based, thallium flux, MLSMR library; AID 1918, 2009; B-score at 10 µM; Tet-inducible ROMK, thallium flux fluorescence; actives lie on both sides; 130,000 compounds, 2% hits;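 active = signal ratio slope over the read window, or its plate-corrected B-score, at least 3 SD from the plate mean, either direction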;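 also: B-score of the F/F0 ratio slope over 7 to 12 s after thallium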
Target sequence (P48048 whole entry, looked up): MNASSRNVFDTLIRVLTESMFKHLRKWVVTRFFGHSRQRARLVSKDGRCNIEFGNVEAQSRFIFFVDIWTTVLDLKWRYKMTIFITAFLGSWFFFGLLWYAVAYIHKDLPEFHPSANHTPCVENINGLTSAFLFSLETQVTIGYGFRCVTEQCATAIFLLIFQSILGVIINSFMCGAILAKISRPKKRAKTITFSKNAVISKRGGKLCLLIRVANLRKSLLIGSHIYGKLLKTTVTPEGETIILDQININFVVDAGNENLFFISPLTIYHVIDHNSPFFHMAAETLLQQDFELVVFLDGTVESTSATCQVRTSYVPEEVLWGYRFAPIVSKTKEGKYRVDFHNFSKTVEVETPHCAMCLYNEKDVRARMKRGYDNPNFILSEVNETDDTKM
Pf gametocyte – late stage P. falciparum gametocyte viability inhibitors, primary screen, ATP luminescence, HTS; P. falciparum stage V gametocytes, 24 h; inhibition, % at 10.9 µM; 150,000 compounds, 0.065% hits; AID 743093, 2013;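 active = inhibition above the mean plus 3 SD of compounds within the control limits, set per campaign, cut at about 38% in these data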;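 also: 0% = DMSO wells and 100% = medium only without gametocytes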
Calb biofilm kill – clotrimazole potentiators killing C. albicans biofilm, primary screen, 4-compound mixtures; C. albicans biofilm persisters + clotrimazole, fluorescence viability; primary screen in compound mixtures of four per well; inhibition, % at 7.6 µM; 120,000 compounds, 0.02% hits; AID 1242, 2008;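 active = inhibition above 30.3% in the primary screen of four-compound pools, then above 30% when the compound was retested; inconclusive = passed the primary limit but could not be retested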;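 also: compounds exposed to preformed 24 h biofilms for 48 h; 0% = untreated biofilm control and 100% = clotrimazole plus chlorhexidine kill blank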
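System: C. albicans CAF4-2 wild-type biofilms; Medium: RPMI/MOPS medium, pH 7.0; Reagent: Clotrimazole, 50 µg/mL; Times: biofilm formation 24 h, compound exposure 48 h, 37 °C; Detection: 2-h Alamar Blue fluorescence, 535/590 nm excitation/emission; Evaluation: percent inhibition of biofilm viability.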
ROMK hit retest – ROMK channel modulator hit retest, confirmation, cell-based, thallium flux, duplicate, resupplied hits; shares compounds with ROMK primary; fluorescence ratio; hits give low values; normalized thallium flux (F/F0 slope) at 10 µM; 3,000 compounds, 54% hits;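 active = Flux at 10 µM at least 3 SD below or above vehicle control mean in one or both replicates; inconclusive = no clear call, values can overlap the other calls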
* marks the source's active call; other numbers are inactive results; ? = inconclusive; . = not tested or not shown.

SMILES	ROMK primary	Pf gametocyte	Calb biofilm kill	ROMK hit retest
COC(=O)c1ccc(NC(=O)C2CCCN2S(=O)(=O)c2ccc(OC)cc2)cc1 (stereo not drawn)	.	23.0	7.6	.
O=S(=O)(Nn1cnnc1)c1ccc(F)cc1	-0.172	-10.7	2.9	.
COc1ccc(Br)cc1CNC(=O)Cc1c(C(=O)O)[nH]c2ccc(Cl)cc12	0.0177	-15.7	14.0	.
CC(C)(C)C1=CC=C(C(C)(C)C)C(=O)C1=O	.	.	13.7	.
CCN(CC)S(=O)(=O)c1ccc(OC(C)C)c(NC(=O)c2c3c(nc4ccccc24)CCN(Cc2ccccc2)C3)c1	-3.04*	-31.3	-3.4	0.0592*
Cc1nn(C)cc1CN(C)C(=O)c1cc(-c2ccccc2)nc2ccc(Br)cc12	0.0391	-15.2	1.8	0.0584*
CSCCC(NS(=O)(=O)/C=C/c1ccccc1)C(=O)O (stereo not drawn)	0.112	0.6	14.2	.
CCN1C(=O)C2C(c3cccc(F)c3)NC(CC)(C(=O)OC)C2C1=O (stereo not drawn)	0.517	-5.0	.	.
COCCNC(=O)/C(C#N)=C/c1ccc(O)cc1	.	15.6	11.8	.
Cc1ccc(C)c(OCCCNCc2ccccc2)c1	.	9.7	.	.
COc1ccc(OC)c(CN2CCN(c3ccccc3OC)CC2)c1	.	0.7	.	.
COc1cc(-n2c(=O)c3ccccc3n(CC(=O)c3ccc(F)cc3)c2=O)cc(OC)c1OC	0.365	-11.3	34.7	.
Cc1ccc(C(=O)Nc2ccc(S(=O)(=O)N3CCOCC3)cc2)cc1Br	.	18.4	.	.
COc1ccc(NC(=S)N(CCCN2CCN(C)CC2)Cc2cccs2)cc1	0.527	-20.5	-11.5	.
Cc1cc(Nc2ccccc2)nc(NCc2ccccc2)n1	.	13.7	19.8	.
Cc1ccc(Sc2ccc(N)cc2C#N)cc1	.	6.2	.	.
C=CCOc1ccc(C=Nc2cccc(Cl)c2)c(O)c1	-2.86*	-2.0	9.2	0.0806
CCc1cc2c(nc1CC)CCN(CC/C(C)=N/OC[C@H]1O[C@H](c3ccccc3)C=C[C@@H]1Oc1ccc(OC)cc1)C2	-4.73*	.	4.8	0.0538*
O=C(/C=C/c1ccccc1Cl)c1ccc(O)cc1	.	.	15.8	.
COC(=O)c1c(NC(=O)CCNCc2ccco2)sc2c1CCC2	.	-3.0	9.7	.
COc1cc(OC)cc(-c2c(-c3cccs3)c3cc(-c4ccc5c(c4)OCCO5)ccc3n2C)c1	.	-7.0	.	.
CCCCc1nc2ccccc2c(NC(=O)CN2CCCC2)c1CCC	-1.6	.	13.7	.
C=CC[n+]1c(-c2ccc(Cl)cc2Cl)csc1Nc1c(C)n(C)n(-c2ccccc2)c1=O	-0.00565	.	17.1	.
Cc1nn(CC(=O)NCCCc2ccccc2)c(C)c1[N+](=O)[O-]	-1.53	-4.9	2.5	.
Cc1ccc(S(=O)(=O)N(c2ccc(Br)cc2)C2C=CS(=O)(=O)C2)cc1 (stereo not drawn)	0.957	-12.2	12.8	.
SMILES	ROMK primary	Pf gametocyte	Calb biofilm kill	ROMK hit retest
COc1cc(NC(=O)c2cc(-c3ccc(C)cc3)on2)cc(OC)c1OC	.	5.2	.	.
CSc1nc2ccc(S(=O)(=O)NC3CCCCC3)cc2s1	-2.38*	.	.	?
COc1ccc(N=Cc2sc(O)c3ccccc23)cc1	.	6.9	.	.
N=c1n(CC(=O)c2cccc([N+](=O)[O-])c2)c2ccccc2n1Cc1ccccc1	.	15.5	1.6	.
CCOC(=O)C1(Cc2ccccc2)CCN(Cc2cn(CC(=O)OC)c3ccccc23)CC1	-3.32*	13.8	0.7	0.0546*
COc1ccccc1N1CCN(C(=O)c2cc(-c3ccc(C)cc3)on2)CC1	-1.36	.	.	.
O=[N+]([O-])c1cc(/C=N/O)ccc1N1CCCC1	-3.37*	17.8	1.6	?
CCc1ccccc1NC(=O)N1CCC(NC(=O)C(Cc2ccccc2)NC(C)=O)CC1 (stereo not drawn)	0.135	9.9	-3.5	.
OCC[C@H]1C[C@H](O)[C@@H](O)[C@]2(Cc3ccccc3CCO2)O1	.	17.0	.	.
CCN(CC)CCCNC(=O)C1CCN(C(=O)c2cc3sccc3n2Cc2ccc(F)cc2)CC1	-1.56	13.1	.	.
O=C(c1ccc2nc[nH]c2c1)N1CCc2ccccc2C1	0.0758	-14.1	6.0	.
COc1ccc(-n2nc(C#N)c(Cl)cc2=O)cc1	-2.79*	4.7	8.4	0.0515*
O=C(c1ccoc1)N1CCC(CO)(CCc2ccccc2)CC1	0.774	10.7	14.5	.
COCCNC(=O)/C(C#N)=C/c1cccc(/C=C(\C#N)C(=O)NCCOC)c1	.	6.7	11.5	0.0373*
CC(=O)Nc1ccc(S(=O)(=O)N2CCN(Cc3ccncc3)CC2)cc1	0.905	.	.	.
CCOc1ncccc1C(=O)N1CCN(S(=O)(=O)c2ccccc2)CC1	0.035	1.1	11.2	.
COc1ccc(O)c(C(=O)c2cc(C#N)c(=O)n(-c3ccc(Cl)cc3)c2)c1	.	3.4	13.6	.
O=C(O)CSc1ncn[nH]1	.	-29.6	.	.
CCOCCOC(=O)c1[nH]c2c(c1C)C(=O)CC(c1cccs1)C2 (stereo not drawn)	5.69*	-2.1	16.9	0.0755
O=c1[nH]sc2ccccc12	-4.5*	.	1.2	0.0522*
Cc1ccc2cc(CN(Cc3ccc(F)cc3)Cc3nnnn3C3CCCC3)c(=O)[nH]c2c1	-1.39	10.7	.	.
CCOC(=O)c1cnc2c(cnn2C)c1NCCCN(C)C	.	-61.8	.	.
c1ccc(CN2CCC(Nc3ncnc4sccc34)CC2)cc1	-0.854	-0.2	13.8	.
O=c1cc(O)sc2ccccc12	0.0948	-0.1	.	.
C/C(=N\Nc1nc(C(C)(C)C)cs1)c1ccccc1	.	10.3	.	.
SMILES	ROMK primary	Pf gametocyte	Calb biofilm kill	ROMK hit retest
CCOc1ncccc1C(=O)N1CCN(C(=O)c2ccccc2)CC1	-0.14	-59.1	8.5	.
COc1ccc(O[C@H]2C=C[C@@H](c3ccccc3)O[C@@H]2CO/N=C(\C)CCN2CCc3nc(-c4ccccc4)c(-c4ccccc4)cc3C2)cc1	-2.64	.	19.8	.
COc1ccc(Cn2c(-c3ccc(OC)cc3)nc3ccccc32)cc1	-2.51*	-17.0	4.3	?
Nn1c(SCc2c(F)cccc2F)nnc1-c1ccccn1	.	6.9	19.5	.
Cc1c(-n2c(SCC(=O)NC(C)C)nc3ccccc3c2=O)c(=O)n(-c2ccccc2)n1C	0.0543	-21.8	13.5	.
O=C(/C=C/c1cn(CC(O)CN2CCOCC2)c2ccccc12)c1cccs1 (stereo not drawn)	.	.	20.1	0.0389*
O=C(CNC(=O)c1cccc(F)c1)N/N=C/c1cccc([N+](=O)[O-])c1	-0.11	-37.3	10.8	.
CCCn1c(=N)n(CC(=O)c2ccc(Cl)cc2)c2ccccc21	.	23.9	.	.
CN(C)CCCN=C(NO)c1ccc(Cl)cc1Cl	0.169	-7.2	8.2	.
Cc1ccc(/C=N/N2CCOCC2)s1	0.0537	-28.5	11.3	.
Cc1ccc([C@@H]2C3COCC=C3C(C#N)=C(N)C2(C#N)C#N)o1 (stereo partly drawn)	-4.48*	.	.	0.0461*
OCCCNC(=S)NC1CCCC1	1.01	-19.7	12.0	.
O=C(O)[C@@H]1Cc2ccccc2N1	.	9.0	6.3	.
O=S(CC1CC1(Cl)Cl)CC1CC1(Cl)Cl (stereo not drawn)	.	-2.5	17.3	.
Cc1ccc(-c2nc(CSCC(=O)NCCN3CCN(Cc4ccccc4)CC3)c(C)o2)cc1	-3.71*	-4.3	.	?
Cc1cc(C)n(CC(O)COc2ccc(Cl)cc2Cl)n1 (stereo not drawn)	.	15.1	.	.

From PubChem BioAssay
